The source of these data is ChEMBL document CHEMBL4831479, “Discovery of Novel Thiophene-arylamide Derivatives as DprE1 Inhibitors with Potent Antimycobacterial Activities” (J Med Chem, 2021).

Series [1] relates to Mycobacterium tuberculosis. The series is described as follows: Antitubercular activity against Mycobacterium tuberculosis H37Rv assessed as bacterial growth inhibition incubated for 7 days by microplate Alamar blue assay. In kind it is functional. Particulars: 168 h, time 7 day. In short, it runs like this:
(§1)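 MABA: H37Rv or clinical isolates grown to late log phase in 7H9 with 0.2% glycerol, 0.05% Tween 80, 10% ADC; washed, filtered 8 μm, frozen. 2 × 10⁵ CFU per well with twofold compound dilutions, 37 °C; day 7 Tween 80 plus Alamar blue, 16–24 h more, fluorescence ex 530/em 590. MIC = lowest concentration giving ≥90% fluorescence reduction versus bacterium-only controls; RFP, INH, TCA1 controls.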
(Resazurin is reduced to fluorescent resorufin, in cell work by metabolically active cells.)

Series [2] concerns the target T1, Decaprenylphosphoryl-beta-D-ribose oxidase (Mycobacterium tuberculosis (strain ATCC 25618 / H37Rv)) (UniProt P9WJF1).
T1 sequence (whole entry): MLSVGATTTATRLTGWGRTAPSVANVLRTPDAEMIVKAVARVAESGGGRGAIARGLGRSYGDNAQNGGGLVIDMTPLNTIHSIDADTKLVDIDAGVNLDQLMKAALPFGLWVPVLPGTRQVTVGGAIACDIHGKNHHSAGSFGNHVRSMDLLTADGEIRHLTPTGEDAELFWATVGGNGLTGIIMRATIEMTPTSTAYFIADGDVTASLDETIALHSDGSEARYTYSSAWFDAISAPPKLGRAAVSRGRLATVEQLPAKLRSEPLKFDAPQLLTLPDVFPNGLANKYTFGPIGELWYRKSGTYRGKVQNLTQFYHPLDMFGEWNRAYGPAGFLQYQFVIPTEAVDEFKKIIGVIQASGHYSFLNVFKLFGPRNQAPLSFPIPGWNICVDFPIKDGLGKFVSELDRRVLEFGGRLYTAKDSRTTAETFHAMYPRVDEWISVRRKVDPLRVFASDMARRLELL
As to the kind of experiment: Non-covalent inhibition of DprE1 in Mycobacterium tuberculosis H37Rv measured after 7 days by microplate Alamar blue assay. Conditions: time 7.0 day. In a few lines:
as §1

The test system of series [3] is Mycobacterium tuberculosis. As to the kind of experiment: Antimycobacterial activity against Mycobacterium tuberculosis H37Rv infected in mouse J774.1 cells assessed as reduction in bacterial colony forming units at 5 ug/ml incubated for 3 days (reference value: 5.52 +/- 0.18 log10CFU). Conditions: dose 5 µg/ml; time 3 day. In kind it is functional. In short, it runs like this:
(§2)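 Mouse J774A.1 macrophages infected with M. tuberculosis H37Rv, treated 3 days at final 10 or 5 μg/mL; rifampicin control at 5 μg/mL. Intracellular log10 CFU counted; Δlog10 CFU = untreated minus treated. Triplicate, at least three separate experiments.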

In a further series the test system is HepG2. As to the kind of experiment: Cytotoxicity against human HepG2 cells assessed as reduction in cell viability measured after 48 hrs by MTT assay. Format: cell-based. Conditions: HepG2, 48 h. In a few lines: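 Threefold serial dilutions gave final concentrations of 64 to 0.26 μg/mL. After 48 h at 37 °C, monolayers were washed with warm HBSS and given fresh medium plus MTT for 4 h. Absorbance was read at 492 nm. IC₅₀ is the concentration giving 50% growth inhibition versus the untreated control.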

Series [4] deals with Mycobacterium tuberculosis. As to the kind of experiment: Antimycobacterial activity against Mycobacterium tuberculosis H37Rv infected in mouse J774.1 cells assessed as change in bacterial colony forming units at 10 ug/ml incubated for 3 days. Conditions: dose 10 µg/ml; time 3 day. Format: functional. In a few lines:
as §2

Series [5] concerns Mycobacterium tuberculosis. The series is described as follows: Antimycobacterial activity against Mycobacterium tuberculosis H37Rv infected in mouse J774.1 cells assessed as reduction in bacterial colony forming units at 10 ug/ml incubated for 3 days (reference value: 5.52 +/- 0.18 log10CFU). Conditions: dose 10 µg/ml; time 3 day. In kind it is functional. In short, it runs like this: as §2

Series [6] relates to Mycobacterium tuberculosis. As to the kind of experiment: Antimycobacterial activity against Mycobacterium tuberculosis H37Rv infected in mouse J774.1 cells assessed as change in bacterial colony forming units at 5 ug/ml incubated for 3 days. In kind it is functional. Conditions: dose 5 µg/ml; time 3 day. In short, it runs like this:
as §2

Series [7] in a line: Stability in mouse hepatocytes assessed as parent compound remaining at 1 uM measured after 30 mins by LC-MS/MS analysis. Format: ADME, cell-based, Hepatocyte. Conditions: 0.5 h. In short, it runs like this:
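Hepatocytes from male mice; metabolic stability measured as the amount of parent compound remaining. Concentrations after 30 min incubation were normalized to those at time zero.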

A short description of series [8]: Selectivity index, ratio of IC50 for African green monkey Vero cells to MIC for antitubercular activity against Mycobacterium tuberculosis H37Rv. Format: toxicity. Conditions: read-out: Selectivity Index.

≈ marks a conversion by molar mass, not a printed value.

As a reminder, the IC50 is the concentration at which inhibition is half-maximal.

Take `COC(=O)C1CCN(C(=O)c2ccsc2NC(=O)c2ccc(C(=O)N3CCCCC3)cc2)CC1`: the MIC in series [1] is more than 32 µg/mL.
In series [2], `CCOC(=O)NC(=O)c1ccsc1NC(=O)c1ccc(C(=O)N2CCCCC2)cc1` gave an MIC of 0.055 µg/mL (≈ 0.128 µM). The Activity in series [3] is 4.54 log10CFU; in series [4], 1.07 deltalog10CFU; in series [5], 4.45 log10CFU; in series [6] it was 0.98 deltalog10CFU. In the series on HepG2, the IC50 is more than 64 µg/mL.
`CCOC(=O)NC(=O)c1ccsc1NC(=O)c1nc2ccccc2s1`: the Activity in [3] is listed as 4.91 log10CFU; in series [4] it was 1.16 deltalog10CFU; in [5] it was 4.36 log10CFU; in series [6] it was 0.11 deltalog10CFU. Moreover, in [7], the Stability was found to be 79.8%. Moreover, in [8], the selectivity ratio was 66.
Take `COC(=O)NC(=O)c1ccsc1NC(=O)c1ccc(C(=O)N2CCCCC2)cc1`: the MIC in series [2] is 0.12 µg/mL (≈ 0.289 µM); in series [1] it was more than 32 µg/mL. Also, the Activity is recorded as 5.06 log10CFU in [3], 0.75 deltalog10CFU in series [4], 4.77 log10CFU in [5] and 0.46 deltalog10CFU in series [6]. Besides, the IC50 in the series with HepG2 was more than 64 µg/mL.
With `CCCNC(=O)c1ccc(C(=O)Nc2sccc2C(=O)NC(=O)OCC)cc1`, the selectivity ratio in [8] is more than 320.
Turning to `CCOC(=O)NC(=O)c1ccsc1NC(=O)c1ccc(C(=O)N2CCCCC2)c(F)c1`, the Activity in series [3] is 4.41 log10CFU; in series [4] it was 1.34 deltalog10CFU; in series [5] it was 4.18 log10CFU; in series [6], 1.11 deltalog10CFU. Further, the IC50 with HepG2 was more than 64 µg/mL. For the same compound, the selectivity ratio in series [8] was more than 4000.
For `CCOC(=O)NC(=O)c1ccsc1NC(=O)c1ccc(C(=O)N2CCCCC2)s1`, the half-inhibitory concentration (IC50) in the series on HepG2 was more than 64 µg/mL. In series [8], the selectivity ratio was more than 457.
For the compound `CCOC(=O)NC(=O)c1ccsc1NC(=O)c1ccc(C(=O)NC2CCC(C)(C)CC2)cc1`, the MIC in series [1] came to 0.04 µg/mL (≈ 0.0848 µM).
Regarding `COC(=O)NC(=O)c1ccsc1NC(=O)c1ccc(C(=O)N2CCCCC2)c(F)c1`, the Activity in series [3] was found to be 4.75 log10CFU; in [4], 0.93 deltalog10CFU; in [5], 4.59 log10CFU; in series [6], 0.77 deltalog10CFU. In addition, in the series on HepG2, the IC50 was more than 64 µg/mL. Moreover, the MIC in series [1] amounted to 1.94 µg/mL (≈ 4.48 µM).
Turning to `NC(=O)c1ccsc1NC(=O)c1ccc(C(=O)N2CCCCC2)cc1`, in series [1], the MIC is 0.2 µg/mL (≈ 0.56 µM).
In the case of `O=C(Nc1sccc1C(=O)Nc1nccc(C(F)(F)F)n1)c1ccc(C(=O)N2CCCCC2)cc1`, the Activity is listed as 4.59 log10CFU in [3], 0.98 deltalog10CFU in [4], 4.54 log10CFU in series [5] and 0.93 deltalog10CFU in [6]. Also, in series [1], the MIC is more than 32 µg/mL. The selectivity ratio in [8] is more than 320.
For the compound `Cc1ccnc(NC(=O)c2ccsc2NC(=O)c2ccc(C(=O)N3CCCCC3)cc2)n1`, the MIC in series [1] worked out at 0.03 µg/mL (≈ 0.0667 µM). Moreover, the selectivity ratio in series [8] was more than 27.
Consider `CCOC(=O)NC(=O)c1ccsc1NC(=O)c1cc(C(=O)N2CCCCC2)c[nH]1`, for which the MIC in series [1] is 137 µg/mL (≈ 327 µM).
For `Cc1cnc(NC(=O)c2ccsc2NC(=O)c2ccc(C(=O)N3CCCCC3)cc2)s1`, the MIC in [1] is 0.19 µg/mL (≈ 0.418 µM).
On the same count and under the same terms, the value for `Cc1ccnc(NC(=O)c2ccsc2NC(=O)c2ccc(C(=O)N3CCCCC3)c(F)c2)n1` was more than 32 µg/mL.
Still for that read-out and setting: then `Cc1cccc(NC(=O)c2ccsc2NC(=O)c2ccc(C(=O)N3CCCCC3)cc2)n1`, with 15.5 µg/mL (≈ 34.6 µM); and `CCOC(=O)NC(=O)c1ccsc1NC(=O)c1coc(C(=O)N2CCCCC2)c1`, with 37 µg/mL (≈ 88.2 µM).
Still for that read-out and setting: the value for `CCNC(=O)NC(=O)c1ccsc1NC(=O)c1ccc(C(=O)N2CCCCC2)cc1` was 0.47 µg/mL (≈ 1.1 µM).
